Assay results reported in paper PMC4371170 (Learning & Memory, 2015).

Legend:
C57BL/6J mice [1] = experiment: Extinction retention tests after drug without extinction training; type: in vivo; conditions: 10 mg/kg IP without extinction training
C57BL/6J mice [2] = type: in vivo; conditions: 10 mg/kg IP after extinction training
Summary of the method: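 Adult male C57BL/6J mice, 8–12 wk, group-housed 1 wk at 24°C on a 12-h light–dark cycle with food and water ad libitum, tested in the light phase. At 48 h after fear conditioning, three CS trials in a novel Context B (Plexiglas over shock bars, red light, 1% ammonium hydroxide) were averaged to assign groups (n = 12/group) matched for freezing. Extinction training followed 24 h later. Retention tests of 15 CS trials were run 24 and 48 h later, with freezing to the CS scored automatically.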

[3] = 10 mg/kg IP, mouse
[4] = system: global histone H3 acetylation; experiment: Immunocytochemistry of global histone H3 acetylation in BLA and dentate gyrus; type: in vivo, mice; conditions: 10 mg/kg IP, 1 h after administration, qualitative
Summary of the method: (§1)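 Mice received vehicle or test compound at 10 mg/kg IP (n = 2/group). They were perfused 1 h after dosing and brain tissue was processed for immunocytochemistry. Global acetyl-H3 or acetyl-H4 immunofluorescence was imaged with DAPI counterstain in the basolateral amygdala and hippocampal dentate gyrus. Assessment was qualitative, from photomicrographs of colocalization.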

[5] = system: global histone H4 acetylation; experiment: Immunocytochemistry of global histone H4 acetylation in BLA and dentate gyrus; type: in vivo, mice; conditions: 10 mg/kg IP, 1 h after administration, qualitative
Summary of the method: as §1

lysine 8 on H4 = conditions: site regulated by HDAC3; ref Malvaez et al. 2013; cited from earlier work
C57BL/6J mice [6] = experiment: Open-field test; type: in vivo; conditions: 10 mg/kg IP
[7] = system: other HDACs besides HDAC1, HDAC2, HDAC3, and HDAC10; experiment: HDAC inhibitory potency against all 11 HDAC enzymes, remaining enzymes; type: biochemical; conditions: serial dilution starting at 20 μM
HAT activity = conditions: ref Nair et al. 2001; cited from earlier work

Row | brain penetrance compared with RGFP963 [3] | crossing of the blood brain barrier [3] | time of maximum brain concentration post-drug administration [3] | inhibition of any other HDACs [7] | Compound | nonspecific effect on extinction retention (C57BL/6J mice [1]) | effect on consolidation of cued fear extinction (C57BL/6J mice [2]) | global acetylation of histone H3 in the BLA ([4]; compared with vehicle) | global acetylation of histone H3 in the dentate gyrus [4] | global H4 acetylation in the BLA [5] | global acetylation of histone H4 in the dentate gyrus [5] | acetylation of lysine 8 on H4 (lysine 8 on H4) | effect of drug on time spent in the center (C57BL/6J mice [6]; F(2,23) = 0.22, NS) | effect of drug on distance traveled (C57BL/6J mice [6]; F(2,23) = 1.06, NS) | effect on HAT activity (HAT activity)
1 | lower brain penetrance | able to cross the blood brain barrier | 15 min | did not inhibit | Nc1cc(F)ccc1NC(=O)/C=C/c1cnn(C/C=C/c2ccccc2)c1 [RGFP966] | does not nonspecifically enhance extinction retention | no effect | seems to increase | seem to decrease | Neither RGFP966 nor RGFP963 appear to alter | seem to decrease | enhance acetylation | No significant effect | No significant effect | 
2 |  |  |  |  | CC(/C=C/C(=O)NO)=C\[C@@H](C)C(=O)c1ccc(N(C)C)cc1 [trichostatin A] |  |  |  |  |  |  |  |  |  | inhibition of HAT activity
